The source made the active and inactive calls. The calls are words filed in the database; no cut-off is given here. Where a SMILES comes first, the peptide text is derived from it. [ ]: non-standard residue; d: D form. The star is where a group is joined. pGlu = O=C1CC[C@@H](C(=O)O)N1; X2 = CN(N*)C(N)=O
Assays:
[1] = tested on: Rattus norvegicus; test: Ovulation-inducing activity in androgen-sterilized constant-estrus rat at 0.01 ug, iv; format: functional, organism-based
How it was run: (§1)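 Androgen-sterilized constant-estrus rats. Doses are given as μg per rat. The readout is ovulation, scored as the number of animals ovulating out of the number treated at each dose. Groups held 3 to 6 rats.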

[2] = tested on: Rattus norvegicus; test: Ovulation-inducing activity in androgen-sterilized constant-estrus rat at 0.005 ug, iv; format: functional, organism-based; how it was run: as §1
[3] = tested on: Rattus norvegicus; test: Ovulation-inducing activity in iv dosed androgen-sterilized constant-estrus rat relative to luliberin; format: functional
[4] = tested on: Rattus norvegicus; test: Ovulation-inducing activity in androgen-sterilized constant-estrus rat at 0.10 ug, iv; format: functional, organism-based; how it was run: as §1
[5] = tested on: Rattus norvegicus; test: Ovulation-inducing activity in androgen-sterilized constant-estrus rat at 0.05 ug, iv; format: functional, organism-based; how it was run: as §1
[6] = tested on: Rattus norvegicus; test: Ovulation-inducing activity in androgen-sterilized constant-estrus rat at 0.001 ug, iv; format: functional, organism-based; how it was run: as §1
[7] = tested on: Rattus norvegicus; test: Ovulation-inducing activity in androgen-sterilized constant-estrus rat at 1.0 ug, iv; format: functional, organism-based; how it was run: as §1
[8] = tested on: Rattus norvegicus; test: Ovulation-inducing activity in androgen-sterilized constant-estrus rat at 0.125 ug, iv; format: functional, organism-based; how it was run: as §1
[9] = tested on: Rattus norvegicus; test: Ovulation-inducing activity in androgen-sterilized constant-estrus rat at 0.031 ug, iv; format: functional, organism-based; how it was run: as §1
[10] = tested on: Rattus norvegicus; test: Ovulation-inducing activity in androgen-sterilized constant-estrus rat at 0.062 ug, iv; format: functional, organism-based; how it was run: as §1
[11] = tested on: Rattus norvegicus; test: Ovulation-inducing activity in androgen-sterilized constant-estrus rat at 0.0025 ug, iv; format: functional, organism-based; how it was run: as §1
[12] = tested on: Rattus norvegicus; test: Ovulation-inducing activity in androgen-sterilized constant-estrus rat at 0.25 ug, iv; format: functional, organism-based; how it was run: as §1
[13] = tested on: Rattus norvegicus; test: Ovulation-inducing activity in androgen-sterilized constant-estrus rat at 10 ug, iv; format: functional, organism-based; how it was run: as §1

In the case of `CC(C)C[C@@H](C(=O)N[C@@H](CCCNC(=N)N)C(=O)N1CCC[C@H]1C(=O)NNC(N)=O)N(C)C(=O)[C@@H](Cc1ccccc1)NC(=O)[C@H](Cc1ccc(O)cc1)NC(=O)[C@H](CO)NC(=O)[C@H](Cc1c[nH]c2ccccc12)NC(=O)[C@H](Cc1cnc[nH]1)NC(=O)[C@@H]1CCC(=O)N1`, the Activity [1] is reported as “Active” and the Activity [2] is reported as “inactive”.
In the case of `CC(C)C[C@H](NC(=O)[C@@H](Cc1ccccc1)NC(=O)[C@H](Cc1ccc(O)cc1)NC(=O)[C@H](CO)NC(=O)[C@H](Cc1c[nH]c2ccccc12)NC(=O)[C@H](Cc1cnc[nH]1)NC(=O)[C@@H]1CCC(=O)N1)C(=O)N[C@@H](CCCNC(=N)N)C(=O)N1CCC[C@H]1C(=O)NCC(N)=O`, the Activity [1] is reported as “Active” and the Activity [2] is reported as “inactive”.
With `CC(C)C[C@@H](C(=O)N[C@@H](CCCNC(=N)N)C(=O)N1CCC[C@H]1C(=O)NNC(N)=O)N(C)C(=O)[C@@H](Cc1ccccc1)NC(=O)[C@H](Cc1ccc(OC(C)(C)C)cc1)NC(=O)[C@H](CO)NC(=O)[C@H](Cc1c[nH]c2ccccc12)NC(=O)[C@H](Cc1cnc[nH]1)NC(=O)[C@@H]1CCC(=O)N1` the “fold change (FC)” value [3] was 5 and the Activity [4] was “Active”.
`CC(C)C[C@H](NC(=O)[C@@H](CO)NC(=O)[C@H](Cc1ccc(O)cc1)NC(=O)[C@H](CO)NC(=O)[C@H](Cc1c[nH]c2ccccc12)NC(=O)[C@H](Cc1cnc[nH]1)NC(=O)[C@@H]1CCC(=O)N1)C(=O)N[C@@H](CCCNC(=N)N)C(=O)N1CCC[C@H]1C(=O)NNC(N)=O` was tested, and the Activity [5] was “Active” and the Activity [6] was “inactive”.
`CCNC(=O)[C@@H]1CCCN1C(=O)[C@H](CCCNC(=N)N)NC(=O)[C@H](CC(C)C)NC(=O)[C@@H](COC(C)(C)C)NC(=O)[C@H](Cc1ccc(O)cc1)NC(=O)[C@H](CO)NC(=O)[C@H](Cc1c[nH]c2ccccc12)NC(=O)[C@H](Cc1cnc[nH]1)NC(=O)[C@@H]1CCC(=O)N1` was tested, and the Activity [4] was “Active”.
`CCNC(=O)N1CCCN1C(=O)[C@H](CCCNC(=N)N)NC(=O)[C@H](CC(C)C)NC(=O)[C@@H](Cc1ccccc1)NC(=O)[C@H](Cc1ccc(O)cc1)NC(=O)[C@H](CO)NC(=O)[C@H](Cc1c[nH]c2ccccc12)NC(=O)[C@H](Cc1cnc[nH]1)NC(=O)[C@@H]1CCC(=O)N1` was tested, and the Activity [7] was “Active” and the Activity [8] was “inactive”.
`CC(C)C[C@H](NC(=O)[C@@H](Cc1c[nH]c2ccccc12)NC(=O)[C@H](Cc1ccc(O)cc1)NC(=O)[C@H](CO)NC(=O)[C@H](Cc1c[nH]c2ccccc12)NC(=O)[C@H](Cc1cnc[nH]1)NC(=O)[C@@H]1CCC(=O)N1)C(=O)N[C@@H](CCCNC(=N)N)C(=O)N1CCC[C@H]1C(=O)NNC(N)=O` was tested, and the Activity [9] was “inactive”, the “fold change (FC)” value [3] was 5 and the Activity [10] was “Active”.
For `CC(C)C[C@H](NC(=O)[C@@H](Cc1ccccc1)NC(=O)[C@H](Cc1ccc(O)cc1)NC(=O)[C@H](CO)NC(=O)[C@H](Cc1c[nH]c2ccccc12)NC(=O)[C@H](Cc1cnc[nH]1)NC(=O)[C@@H]1CCC(=O)N1)C(=O)N[C@@H](CCCNC(=N)N)C(=O)N1CCC[C@H]1C(=O)NNC(N)=O`, the “fold change (FC)” value [3] was 5, the Activity [11] was “inactive” and the Activity [2] was “Active”.
`CC(C)C[C@H](NC(=O)CNC(=O)[C@H](Cc1ccc(O)cc1)NC(=O)[C@H](CO)NC(=O)[C@H](Cc1c[nH]c2ccccc12)NC(=O)[C@H](Cc1cnc[nH]1)NC(=O)[C@@H]1CCC(=O)N1)C(=O)N[C@@H](CCCNC(=N)N)C(=O)N1CCC[C@H]1C(=O)NN(C)C(N)=O` ([pGlu]HWSYGLRP-X2) was tested, and the Activity [7] was “Active” and the Activity [12] was “inactive”.
`CC(C)C[C@H](NC(=O)N(Cc1ccccc1)NC(=O)[C@H](Cc1ccc(O)cc1)NC(=O)[C@H](CO)NC(=O)[C@H](Cc1c[nH]c2ccccc12)NC(=O)[C@H](Cc1cnc[nH]1)NC(=O)[C@@H]1CCC(=O)N1)C(=O)N[C@@H](CCCNC(=N)N)C(=O)N1CCC[C@H]1C(=O)NNC(N)=O` was tested, and the Activity [13] was “Active”.

— ChEMBL document CHEMBL3244376, “Synthesis and biological activity of highly active alpha-aza analogues of luliberin” (1978)
